The whole screen tested about 310,000 compounds, of which about 1,100 (0.35%) were called active.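 How the source made its calls: active means fluorescence ratio B-score, a plate-corrected score, at least three library SD, with initial intensity B-score within 5 SD; inactive means the rest.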 Only a selection was taken, and actives are over-represented in it overall.
target: Potassium voltage-gated channel subfamily KQT member 1 (Homo sapiens) (UniProt P51787); assay: human KCNQ1 current enhancers – cell-based, thallium flux, high-throughput, primary screen (AID 2648); conditions: CHO-K1 KCNQ1, thallium flux FluxOR fluorescence, at 10 µM; active compounds read high
Sequence (P51787 whole entry, looked up): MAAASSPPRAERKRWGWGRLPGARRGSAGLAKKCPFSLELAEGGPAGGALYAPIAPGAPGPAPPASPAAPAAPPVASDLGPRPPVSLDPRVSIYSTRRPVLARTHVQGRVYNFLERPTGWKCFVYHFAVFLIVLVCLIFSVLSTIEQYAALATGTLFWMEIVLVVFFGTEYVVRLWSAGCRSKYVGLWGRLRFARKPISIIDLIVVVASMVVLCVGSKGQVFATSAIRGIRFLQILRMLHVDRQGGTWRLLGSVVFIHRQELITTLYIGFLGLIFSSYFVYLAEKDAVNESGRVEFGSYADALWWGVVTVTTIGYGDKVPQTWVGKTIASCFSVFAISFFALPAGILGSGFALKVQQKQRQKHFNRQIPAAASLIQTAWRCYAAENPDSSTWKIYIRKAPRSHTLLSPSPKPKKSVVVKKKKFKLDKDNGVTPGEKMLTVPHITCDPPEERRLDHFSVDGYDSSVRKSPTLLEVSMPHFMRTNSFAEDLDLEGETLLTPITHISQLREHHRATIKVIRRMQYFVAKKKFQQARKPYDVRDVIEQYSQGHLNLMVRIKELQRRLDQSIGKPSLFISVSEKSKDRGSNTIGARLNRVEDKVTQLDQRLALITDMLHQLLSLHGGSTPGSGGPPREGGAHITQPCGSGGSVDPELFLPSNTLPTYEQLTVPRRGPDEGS
Method in brief: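 Material: CHO-K1 cells stably expressing KCNQ1. Medium: assay buffer for compound exposure, DMSO matched across wells. Reagent: K+/Tl+ depolarizing stimulus. Compound dosing: single-concentration screen. Times: 37 °C overnight plating, 90-min dark dye load, 20-min compound pretreatment. Technique: FluxOR Tl+ flux fluorescence.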

Compound | B-score
CCN(CC)C(=O)c1ccc(NC(=O)c2sccc2-c2ccccc2)cc1 | inactive
COc1cc(-n2c(=S)[nH]c3ccc(C)cc3c2=O)c(Cl)cc1Cl | 8 (active)
CC(Cc1ccccc1)NC=O (stereo not given) | inactive
Cc1ccc2c(c1)C1CN(C)CCC1N2C(=O)Cn1nnc(-c2ccccc2F)n1 (stereo not given) | inactive
C/C=C/CC1(CC)C(=O)NC(=S)NC1=O | inactive
